Among all 2,500 compounds or so, about 1,200 (48%) were called active.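 Rule for the calls: active = mean activation above the low control average plus 3 SD, as set in the primary screen (cut at about 12% in these data); inactive = the rest.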 The set was probably picked from earlier hits. Some of the results follow.

This test has as its target Troponin I, cardiac muscle (Homo sapiens) + Troponin T, cardiac muscle (Homo sapiens) + Troponin C, slow skeletal and cardiac muscles (Homo sapiens) (UniProt P19429+P45379+P63316). Description: calcium sensitizers of cardiac thin filaments – biochemical, IANBD-TnC fluorescence, triplicate, confirmation (AID 504383).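 Note: 0% = DMSO at 0.472 mM calcium and 100% = DMSO at 2.9 mM calcium.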 To be noted: IANBD-labeled cardiac RTF, Ca2+ sensitivity fluorescence; at 7.2 µM; stronger effect = higher value; scaled from EC20 to saturating calcium; tested at EC20 calcium, 0.472 mM. The method, boiled down:
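Material: labelled regulated thin filaments; Reagent: 0.472 mM calcium; Incubation: 15 min compound incubation with filaments at 25 °C; Detection: filament fluorescence intensity; Evaluation: fluorescence increase normalised to calcium controls; Benchmarks: low control EC20 calcium, high control EC100 calcium.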
Consider `COc1ccc(/C=c2\s/c(=C/C(=O)c3ccc(C)cc3)[nH]c2=O)c(OC)c1`, for which the activation is 10.7% (inactive). In the case of `CCOC(=O)c1c(C)[nH]c(C2=NNC(=NC(C)COC)SC2)c1C` (configuration not stated), the activation is 81% (active). Next, `CCOC(=O)C1=C(C)N=c2s/c(=C\c3ccc(OCC(=O)O)cc3)c(=O)n2C1c1ccc(Cl)cc1` (configuration not stated): 14.5% (active); `CCOC(=O)c1cn(-c2ccc(F)c(F)c2F)c2c(F)c(F)c(F)cc2c1=O`: 10.3% (inactive); `COc1ccc(C2C(C(=O)c3cccs3)=C(O)C(=O)N2c2nncs2)cc1` (configuration not stated): 20.1% (active). With `Cc1cccc2cc3c(N)c(C(=O)N4CCCc5ccccc54)sc3nc12`, the activation was 6.58% (inactive). For `O=C1NC(=S)S/C1=C/c1ccc(N2CCOCC2)o1`, the activation was 18.5% (active).

Regarding `Cc1cccc(C)c1NC(=O)CN(C1CCCCC1)S(C)(=O)=O`, the activation is 9.63% (inactive).

For the molecule `O=C(/C=C/c1ccccc1)N/C(=C/c1ccccc1)C(=O)NCCCO`, the activation was 9.8% (inactive). In the case of `Brc1ccc(C2=CC(c3cccs3)n3ncnc3N2)cc1` (configuration not stated) it was 8.78% (inactive); in that of `COC(=O)Cn1c(C)c(/C=C/c2cc[n+](C)cc2)c2ccccc21`, 12.8% (active). In the case of `O[C@@H]1CN(C2CCCCC2)CC[C@H]1N1CCN(CCc2ccccc2)CC1` it was 18.1% (active); in that of `Cc1ccc(S(=O)(=O)N2CCOCC2)cc1NC(=O)CSc1nccn1C`, 11.4% (inactive); in that of `COc1ccc(CC(=O)NNC(=O)c2ccncc2)cc1`, 8.9% (inactive). Next, `CN1CC=C2C(C#N)=C(N)C(C#N)(C#N)[C@H](c3cccs3)[C@H]2C1`: 13.3% (active); `CCCNS(=O)(=O)c1ccc2c(c1)n(C)c(=O)n2C`: 12.4% (active).

For the molecule `CC1(c2cccc(Br)c2)NC(=O)NC1=O` (configuration not stated), the activation was 52.2% (active).

In the case of `COc1ccc(/C=N/NC(=O)c2cccnc2)cc1CN1CCOCC1`, the activation is 36.1% (active). In the case of `CCN(CC)CC(C(=O)N(CC)CC)P(=O)(c1ccccc1)c1ccccc1` (configuration not stated) it was 6.63% (inactive); in that of `CCOC(=O)c1ccc(N=c2sc(C(=O)OC)cc(=O)n2CCCN2CCOCC2)cc1`, 4.75% (inactive).

For the molecule `Cc1cccc(CN2C(=O)N/C(=C/c3ccc(C)s3)C2=O)c1`, the activation was 8.39% (inactive).

For the molecule `Cc1ccc(N2C(=O)c3cccc4c(N)ccc(c34)C2=O)c2cccnc12`, the activation was 9.53% (inactive). `O=C(Nc1nc(-c2nc3ccccc3s2)cs1)C1COc2ccccc2O1` (configuration not stated): the activation is 43.4% (active).

For `COc1ccc(NC(=O)c2cccc(-c3ccc(O)cc3)c2)cn1`, the activation was 2.76% (inactive). In the case of `Cn1cc(/C=C/c2cc[n+](C)cc2)c2cc(Cl)ccc21` it was 3.84% (inactive); in that of `Cc1nc2oc(C(=O)c3ccccc3)c(N)c2c2c1COC(C)(C)C2`, 744% (active).

`CCN(CC)c1ccc(/C=C2\C(=N)N3N=C(CC(=O)N4CCOCC4)SC3=NC2=O)cc1`: the activation was 16.5% (active). For `CC1C2(C)OC(=N)C(C#N)(C(C)O2)C1(C#N)C#N` (configuration not stated), the activation is 13.7% (active).

As to `Cc1cc(NC(=O)/C(C#N)=C/c2ccc(-c3ccc(SC(F)F)cc3)o2)n(-c2ccccc2)n1`, the activation was 659% (active). In the case of `CCCCCCC(=O)N/N=C/c1ccco1` it was 7.23% (inactive).

Turning to `CCc1ccc2c(c1)C(NC(C)=O)C(=O)N2CC` (configuration not stated), the activation was 6.29% (inactive). Next, `N#Cc1ccc(CSc2nnc(-c3cnccn3)o2)cc1`: 221% (active); `Cc1ccc(Cl)c(NC(=O)CN(C)CC(=O)Nc2ccc(F)c(F)c2F)c1Cl`: 2.04% (inactive); `Cc1nc([N+](=O)[O-])c(Sc2nc3ccccc3n2C)n1Cc1ccccc1`: 46.8% (active).

For `O=C1/C(=C\c2cc(Cl)c(O)c(Cl)c2)SC(=S)N1Cc1ccccc1`, the activation was -1.15% (inactive). With `C#CCOCCOCCOCCNc1nc(N2CCN(C(=O)CCCCCCCCCCNC(=O)[C@@H](CCSC)n3cc(CCO)nn3)CC2)nc(N2CCN(C(=O)CCCCCCCCCCNC(=O)[C@H](CCSC)n3cc(CCO)nn3)CC2)n1`, the activation is 3.03% (inactive). Next, `CCN(CC(=O)Nc1ccccc1C(F)(F)F)C(=O)c1ccc(-n2nc(C)c(CCC(=O)OC)c2C)cc1`: 29.8% (active).

Source of the values: PubChem BioAssay AID504383 (The Scripps Research Institute Molecular Screening Center, 2011).
